Laboratory results taken from ChEMBL document CHEMBL1136814, “Design of a new peptidomimetic agonist for the melanocortin receptors based on the solution structure of the peptide ligand, Ac-Nle-cyclo[Asp-Pro-DPhe-Arg-Trp-Lys]-NH(2)” (Bioorg Med Chem Lett, 2003).

Key:
Melanocortin receptor 4 [1] = molecular target: T1, Melanocortin receptor 4 (Homo sapiens, UniProt P32245); assay: Binding affinity towards human melanocortin 4 receptor (hMC4R) using [125I]NDP-alpha-MSH as radioligand
Outline: (§1)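 Nonspecific binding taken with excess unlabeled NDP-MSH. Stopped by rapid filtration through GF/C glass-fibre filters, three ice-cold water washes, bound radioactivity by scintillation counting. IC50 from nonlinear regression of concentration curves.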

[2] = molecular target: Melanocyte-stimulating hormone receptor (Mus musculus, UniProt Q01727); assay: Binding affinity towards mouse Melanocortin 1 receptor (mMC1R) using [125I]NDP-alpha-MSH as radioligand
Melanocyte-stimulating hormone receptor, sequence (Q01727 whole entry): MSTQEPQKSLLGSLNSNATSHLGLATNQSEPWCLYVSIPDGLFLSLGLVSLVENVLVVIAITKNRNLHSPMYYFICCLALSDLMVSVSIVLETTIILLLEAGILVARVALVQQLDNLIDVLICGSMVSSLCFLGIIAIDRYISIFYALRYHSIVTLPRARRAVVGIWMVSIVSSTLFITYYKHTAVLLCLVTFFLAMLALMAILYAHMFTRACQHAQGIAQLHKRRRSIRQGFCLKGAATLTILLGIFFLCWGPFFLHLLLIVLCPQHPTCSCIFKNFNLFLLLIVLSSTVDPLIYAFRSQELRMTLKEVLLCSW
Outline: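 Receptor membranes ([…]) incubated 2 h at 30 °C in assay buffer with test compound at various concentrations plus 0.2 nM 125I-NDP-α-MSH. Nonspecific binding taken with excess unlabeled NDP-MSH. Stopped by rapid filtration through GF/C glass-fibre filters, three ice-cold water washes, bound radioactivity by scintillation counting. IC50 from nonlinear regression of concentration curves.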

Melanocortin receptor 3 = Melanocortin receptor 3 (Homo sapiens, UniProt P41968); assay: Binding affinity towards human melanocortin 3 receptor (hMC3R) using [125I]NDP-alpha-MSH as radioligand; outline: as §1
Melanocortin receptor 3, sequence (P41968 whole entry): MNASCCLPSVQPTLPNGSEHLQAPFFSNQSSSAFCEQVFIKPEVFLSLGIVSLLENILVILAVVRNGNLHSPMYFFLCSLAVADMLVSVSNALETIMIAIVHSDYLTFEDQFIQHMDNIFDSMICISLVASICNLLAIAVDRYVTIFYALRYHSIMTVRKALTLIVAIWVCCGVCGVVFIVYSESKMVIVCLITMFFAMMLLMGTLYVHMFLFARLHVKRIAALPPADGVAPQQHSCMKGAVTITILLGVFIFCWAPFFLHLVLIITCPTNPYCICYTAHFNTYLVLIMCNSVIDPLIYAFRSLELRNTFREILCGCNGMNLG

Melanocortin receptor 4 [3] = molecular target: T1, Melanocortin receptor 4; assay: Intracellular levels of cAMP in HEK 293 cells expressing human melanocortin 4 receptor (hMC4R); format: cell-based, HEK293
Outline: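 Cells seeded at 75,000/well on fibronectin and assayed about 48 h later. Medium replaced with DMEM containing IBMX, peptide added across a six-point dilution range starting at 0.1 nM, 30 min at 37 °C. Lysis stopped the reaction; cAMP quantified by chemiluminescent ELISA. EC50 reported as mean ± SEM of two determinations.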

T1 sequence (P32245 whole entry): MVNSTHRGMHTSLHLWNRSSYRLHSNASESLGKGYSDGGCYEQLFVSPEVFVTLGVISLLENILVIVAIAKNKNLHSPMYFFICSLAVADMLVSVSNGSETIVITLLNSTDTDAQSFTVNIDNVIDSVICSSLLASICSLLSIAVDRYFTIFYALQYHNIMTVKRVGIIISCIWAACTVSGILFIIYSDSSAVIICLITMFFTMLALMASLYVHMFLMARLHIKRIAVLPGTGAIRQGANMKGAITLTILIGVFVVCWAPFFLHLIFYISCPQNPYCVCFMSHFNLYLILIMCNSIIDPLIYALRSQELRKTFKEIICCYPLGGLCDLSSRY

Row | SMILES | IC50 (Melanocortin receptor 4 [1]) [µM] | IC50 [2] [µM] | IC50 (Melanocortin receptor 3) [µM] | EC50 (Melanocortin receptor 4 [3]) [µM]
1 | CC(=O)N(CCCCN=C(N)N)C1CCC(N(CCc2c[nH]c3ccccc23)C(C)=O)CC1 (stereo not drawn) | > 10 | > 10 | > 10 | –
2 | CC(=O)N[C@H](Cc1ccccc1)C(=O)N(CCCCNC(=N)N)C1CCC(N(CCc2c[nH]c3ccccc23)C(C)=O)CC1 (stereo in doubt; trans) | 3.5 | > 10 | > 10 | 0.68
3 | CC(=O)N[C@H](Cc1ccccc1)C(=O)N(CCCCNC(=N)N)C1CCC(N(CCc2c[nH]c3ccccc23)C(C)=O)CC1 (stereo in doubt; cis) | 0.0077 | 0.051 | 0.28 | 0.004
4 | CC(=O)N[C@H](Cc1ccccc1)C(=O)N(CCCCNC(=N)N)C1CCC(N(CCc2c[nH]c3ccccc23)C(C)=O)CC1 (stereo in doubt; 11) | 0.5 | – | – | –

Continued, values first:

Row | IC50 (Melanocortin receptor 4 [1]) [µM] | IC50 [2] [µM] | IC50 (Melanocortin receptor 3) [µM] | EC50 (Melanocortin receptor 4 [3]) [µM] | SMILES
5 | 9.25 | 10 | > 10 | – | CC(=O)N[C@@H](Cc1ccccc1)C(=O)N(CCCCN)C1CCC(N(CCc2c[nH]c3ccccc23)C(C)=O)CC1 (stereo partly drawn)
6 | > 10 | 9 | > 10 | – | CC(=O)N[C@@H](Cc1ccccc1)C(=O)N(CCCCN=C(N)N)C1CCC(N(C)C(C)=O)CC1 (stereo partly drawn)
